Measured values from different studies.
Compare with care: the assays were run in different laboratories.
Target: Activin receptor type-2B (ACVR2B, Homo sapiens, UniProt Q13705)

O=C(c1ccc(Nc2ncc(Cl)c(-c3ccc(Cl)s3)n2)cc1)N1CCC(N2CCCC2)CC1  remaining binding (binding, competition with immobilised ligand; 1 µM): 77%
CC(=O)N1CCC(c2ccc(C(=O)NC(=N)N)cc2C(F)(F)F)CC1  remaining binding (binding, competition with immobilised ligand; 1 µM): 100%
Nc1ncc2c(n1)-c1c([nH]c3ccc(C#CC4CC4)cc13)CCCC2  remaining binding (binding, competition with immobilised ligand; 1 µM): 89%
Cc1cnc(Nc2ccc(C(=O)N3CCC(N4CCCC4)CC3)cc2)nc1-c1cc2ccccc2s1  remaining binding (binding, competition with immobilised ligand; 1 µM): 61%
O=C(Nc1c[nH]nc1C(=O)NC1CCNCC1)c1cc(F)cc(F)c1  remaining binding (binding, competition with immobilised ligand; 1 µM): 100%
Cc1cnn2ncc(-c3ccnc(N(C)C)n3)c2c1  remaining binding (binding, competition with immobilised ligand; 1 µM): 100%
CCN1CCN(Cc2ccc(C(=O)Nc3ccc(C)c(Oc4ccc5c(c4)CC(=O)N5)c3)cc2C(F)(F)F)CC1  remaining binding (binding, competition with immobilised ligand; 1 µM): 100%
F[C@@H]1CCN(c2nccc(-c3cnn4ncccc34)n2)C1  remaining binding (binding; 1 µM): 100%
COc1cnc(Nc2cccc(S(N)(=O)=O)c2)nc1N1CCN(c2ccccc2)CC1  remaining binding (binding, competition with immobilised ligand; 1 µM): 100%
O=c1nc(-c2ccccn2)sc2ccccc12  remaining binding (binding, competition with immobilised ligand; 1 µM): 100%
O=C(NCCCN1CCOCC1)c1ccc(Nc2ncc(Cl)c(-c3ccc(Cl)s3)n2)cc1  remaining binding (binding, competition with immobilised ligand; 1 µM): 81%
c1cncc(-c2cccc(Nc3nccc(NC4CCCCC4)n3)c2)c1  remaining binding (binding, competition with immobilised ligand; 10 µM): 85%
CN(C)c1nccc(-c2cnn3ncccc23)n1  remaining binding (binding, competition with immobilised ligand; 1 µM): 85%
Cc1nc(C2CCN(C(=O)c3ccc(OC(F)(F)F)cc3N)CC2)c2ncc(N3CCN(C)CC3)cc2n1  remaining binding (cell-free assay, competition with immobilised ligand; 1 µM): 100%
CN(C)c1ncc(F)c(-c2cnn3ncccc23)n1  remaining binding (binding, competition with immobilised ligand; 1 µM): 95%
CN(C)C(=O)Cn1cc(-c2nc(C3(c4ccc(-c5cnc(N)nc5)cc4)CC3)no2)cn1  remaining binding (binding, competition with immobilised ligand; 1 µM): 96%
c1cnn2ncc(-c3ccnc(N4CCC45COC5)n3)c2c1  remaining binding (binding; 1 µM): 90%
O=C1CCc2cc(Nc3cc(OC4CCOCC4)c([N+](=O)[O-])cc3Cl)ccc2N1  remaining binding (cell-free assay, competition with immobilised ligand; 1 µM): 89%
N[C@H]1CCN(c2nccc(-c3cnn4ncccc34)n2)C1  remaining binding (binding, competition with immobilised ligand; 1 µM): 93%
CO[C@@H](C)c1c(Nc2ccc([C@@H](N(C)C(=O)C3CCS(=O)(=O)CC3)C(F)(F)F)cc2)cnc2cc(Cl)nn12  remaining binding (cell-free assay, competition with immobilised ligand; 1 µM): 100%
